Measured values gathered from unrelated publications.
Protocols differ between the studies behind these lines.
TOP2A: DNA topoisomerase 2-alpha (TOP2A, Homo sapiens, UniProt P11388)
FLT3 ITD: Receptor-type tyrosine-protein kinase FLT3 (FLT3, Homo sapiens, UniProt P36888, ITD)
TNKS2: Poly [ADP-ribose] polymerase tankyrase-2 (TNKS2, Homo sapiens, UniProt Q9H2K2)

Cc1n[nH]c2ccc3nc(-c4ccc(C(=O)NCCN(C)C)cc4)c4c(c3c12)CCCCC4
IC50 (Receptor-type tyrosine-protein kinase FLT3 (FLT3, Homo sapiens, UniProt P36888, F691L); enzyme activity, inhibitor): 104 nM

CN(C)c1cccc(Nc2nc(-c3ccncc3)nc3c2CNCC3)c1
IC50 (TOP2A; enzyme activity, inhibitor): 140000 nM

Cn1cc(C2=C(c3cn(CCCSC(=N)N)c4ccccc34)C(=O)NC2=O)c2ccccc21
IC50 (Mitogen-activated protein kinase kinase kinase 8 (MAP3K8, Homo sapiens, UniProt P41279); enzyme activity, inhibitor): 11000 nM

CCCCCCC#Cc1cncc(-c2nnc(SCc3cc([N+](=O)[O-])cc([N+](=O)[O-])c3)n2CCCN)c1
IC50 (mraY (Staphylococcus aureus, UniProt Q2FZ93); enzyme activity, inhibitor): 25000 nM

Cc1cc(C(=O)N2CC(N3CCN(C(=O)c4nccs4)CC3)C2)ccc1-c1ccc(F)c(Cl)c1
IC50 (Monoglyceride lipase (MGLL, Homo sapiens, UniProt Q99685); enzyme activity, inhibitor, fluorescence): 5.15 nM

CN(C)CCNC(=O)c1ccc(-c2nc3ccc4[nH]ncc4c3c3c2CCCCC3)cn1
IC50 (FLT3 ITD; enzyme activity, inhibitor): 420 nM

Fc1ccccc1Nc1nc(-c2ccncc2)nc2c1CNCC2
IC50 (TOP2A; enzyme activity, inhibitor): 4500 nM

CC(C)(O)c1ccc(-c2nc3cc(NC(=O)c4ccc(-c5ccccc5)nc4)ccc3c(=O)[nH]2)cc1
IC50 (TNKS2; enzyme activity, inhibitor): 10.6 nM

CN(C)CCNC(=O)c1ccc(-c2nc3ccc4[nH]ncc4c3c3c2CCCCC3)cc1
IC50 (Receptor-type tyrosine-protein kinase FLT3 (FLT3, Homo sapiens, UniProt P36888); enzyme activity, inhibitor): 48 nM

CC(C)(O)c1ccc(-c2nc3cc(NC(=O)c4cnc(Oc5ccccc5)nc4)ccc3c(=O)[nH]2)cc1
IC50 (TNKS2; enzyme activity, inhibitor): 7.96 nM

C=CCn1c(=O)c2cnc(Nc3ccc(N4CCN(C)CC4)cc3)nc2n1-c1ccc2c(n1)[C@@](O)(CC)CC2
IC50 (Serine/threonine-protein kinase PLK1 (PLK1, Homo sapiens, UniProt P53350); target engagement in cells, BRET): > 10000 nM

CNC(=O)[C@H](Cc1c[nH]c2ccccc12)NC(=O)[C@@H](CC(=O)NO)CC(C)C
IC50 (Stromelysin-1 (MMP3, Homo sapiens, UniProt P08254); enzyme activity, inhibitor): 12.5 nM

COc1cc(-c2ccccc2)ncc1C(=O)Nc1ccc2c(=O)[nH]c(-c3ccc(C(C)(C)O)cc3)nc2c1
IC50 (TNKS2; enzyme activity, inhibitor): 3.46 nM

CN(C)CCNC(=O)c1ccc(-c2nc3ccc4[nH]ncc4c3c3c2CCC3)cc1
IC50 (FLT3 ITD; enzyme activity, inhibitor): 659 nM

COc1cccc(Nc2nc(-c3ccncc3)nc3c2CNCC3)c1
IC50 (TOP2A; enzyme activity, inhibitor): 120000 nM
